The source of these data is ChEMBL document CHEMBL1127619, “Synthesis of naltrexone-derived delta-opioid antagonists. Role of conformation of the delta address moiety” (J Med Chem, 1994).

One may read the Ki as a measure of affinity in units of concentration, obtained from inhibition or displacement.

For assay [1], the target named is Kappa-type opioid receptor (Cavia porcellus, UniProt P41144). As to the kind of experiment: Tested for binding activity against kappa opioid receptor using [3H]U-69593 ligand. The method, boiled down: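 Guinea pig brain membranes; competition of test ligand against the tritiated radioligand selective for each site: [3H]DPDPE (δ1), [3H]U69593 (κ), [3H]DAMGO (μ). Ki values derived from the competition curves.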

In assay [2] the target is Kappa-type opioid receptor (Cavia porcellus) (UniProt P41144). The note with it: 100 nM.
Assay [3] concerns the target Mu-type opioid receptor (Cavia porcellus) (UniProt P97266). The note with it: 100 nM.
For assay [4], the target named is Delta-type opioid receptor (Mus musculus) (UniProt P32300). Conditions: 100 nM.
Assay [5] concerns the target Kappa-type opioid receptor (Cavia porcellus) (UniProt P41144). The note with it: 100 nM. This is another data set of the same source.
The subject of assay [6] is Mus musculus. As to the kind of experiment: Antagonism of antinociceptive effect of mu receptor selective agonist morphine in mice, icv (treated). The format is functional. The note with it: central. A digest of the protocol:
(§1)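 Mice received 2 nmol antagonist icv, timed with the icv agonist so the antagonist peak (20 min) coincided with the centre of the tail-flick observation period. Treated ED50 is in nmol/mouse for DPDPE and DSLET and in µmol/kg for morphine and U50488. ED50 ratio is treated over control.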

The species entered for assay [7] is Mus musculus. The assay is described as follows: Antagonism of antinociceptive effect of delta 2 selective agonist DSLET in mice (control). The assay is classed as functional. A digest of the protocol: (§2)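 Mouse tail-flick assay; agonist given icv without antagonist pretreatment, timed so its peak effect fell at the centre of the observation period. Control ED50 derived, expressed as nmol/mouse for DPDPE and DSLET and as µmol/kg for morphine and U50488.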

The target in assay [8] is T1, Delta-type opioid receptor (Rattus norvegicus, UniProt P33533). The assay is described as follows: Tested for binding activity against delta opioid receptor using [3H]naltridole ligand.
Assay [9] deals with Mus musculus. As to the kind of experiment: Antagonism of antinociceptive effect of delta 2 selective agonist DSLET in mice, icv (treated). The assay is classed as functional. The note with it: central.
The species entered for assay [10] is Mus musculus. The assay is described as follows: Antagonism of antinociceptive effect of delta 1 selective agonist DPDPE in mice (control). The assay is classed as functional. A digest of the protocol: as §2
The species named for assay [11] is Mus musculus. As to the kind of experiment: Antagonism of antinociceptive effect of kappa receptor selective agonist U-50,488 in mice (control). The format is functional. A digest of the protocol: as §2
Assay [12] deals with Mus musculus. The assay is described as follows: Antagonism of antinociceptive effect of kappa receptor selective agonist U-50,488 in mice, icv (treated). The format is functional. The note with it: central. The method, boiled down:
as §1

For assay [13], the species on record is Mus musculus. The assay is described as follows: Antagonism of antinociceptive effect of mu receptor selective agonist morphine in mice (control). The assay is classed as functional. The method, boiled down: as §2
The subject of assay [14] is Mus musculus. As to the kind of experiment: Antagonism of antinociceptive effect of delta 1 selective agonist DPDPE in mice, icv (treated). The format is functional. Conditions: central.
Assay [15] deals with T1, Delta-type opioid receptor. As to the kind of experiment: Tested for binding activity against delta1 opioid receptor using [3H]DPDPE ligand.

Structures are written as SMILES.

Chain of Delta-type opioid receptor (Mus musculus) (P32300 whole entry): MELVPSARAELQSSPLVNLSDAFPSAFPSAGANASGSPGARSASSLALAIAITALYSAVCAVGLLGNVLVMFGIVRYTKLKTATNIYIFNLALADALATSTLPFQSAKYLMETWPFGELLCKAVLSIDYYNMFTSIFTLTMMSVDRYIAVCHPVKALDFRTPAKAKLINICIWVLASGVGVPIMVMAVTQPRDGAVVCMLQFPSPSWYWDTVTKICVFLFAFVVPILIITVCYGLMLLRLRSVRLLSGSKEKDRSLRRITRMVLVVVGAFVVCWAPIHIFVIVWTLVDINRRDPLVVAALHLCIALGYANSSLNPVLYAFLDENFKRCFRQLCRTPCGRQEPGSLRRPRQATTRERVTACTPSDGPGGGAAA
Chain of Mu-type opioid receptor (Cavia porcellus) (P97266 whole entry): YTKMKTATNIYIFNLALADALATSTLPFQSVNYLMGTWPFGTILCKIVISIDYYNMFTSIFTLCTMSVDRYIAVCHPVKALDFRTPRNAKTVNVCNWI
Chain of Kappa-type opioid receptor (P41144 whole entry): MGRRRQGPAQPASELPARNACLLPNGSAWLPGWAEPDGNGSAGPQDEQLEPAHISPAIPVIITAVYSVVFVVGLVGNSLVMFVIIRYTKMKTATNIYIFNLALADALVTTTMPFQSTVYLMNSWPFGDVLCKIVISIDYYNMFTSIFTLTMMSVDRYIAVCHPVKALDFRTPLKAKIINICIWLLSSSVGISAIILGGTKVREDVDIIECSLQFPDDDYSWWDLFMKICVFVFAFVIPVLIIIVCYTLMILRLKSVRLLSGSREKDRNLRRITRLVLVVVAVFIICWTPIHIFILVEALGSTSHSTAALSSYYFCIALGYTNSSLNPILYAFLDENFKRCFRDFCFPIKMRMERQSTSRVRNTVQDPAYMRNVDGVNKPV
Chain of Kappa-type opioid receptor (Cavia porcellus) (P41144 whole entry): as above
T1 sequence (P33533 whole entry): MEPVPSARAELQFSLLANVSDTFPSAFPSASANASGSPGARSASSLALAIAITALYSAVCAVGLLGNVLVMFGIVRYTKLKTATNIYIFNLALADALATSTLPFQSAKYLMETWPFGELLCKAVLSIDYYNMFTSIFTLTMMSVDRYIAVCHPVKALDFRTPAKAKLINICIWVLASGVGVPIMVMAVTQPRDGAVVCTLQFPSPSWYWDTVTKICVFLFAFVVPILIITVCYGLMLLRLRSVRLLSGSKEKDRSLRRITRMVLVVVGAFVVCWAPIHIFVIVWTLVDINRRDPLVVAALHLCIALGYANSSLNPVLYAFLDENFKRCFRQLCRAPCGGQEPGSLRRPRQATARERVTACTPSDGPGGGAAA

On to `Oc1ccc2c3c1O[C@H]1[C@H](Nc4ccccc4)CC[C@@]4(O)[C@@H](C2)N(CC2CC2)CC[C@]314`, for which the Ki in [1] was 2.2 nM. Besides, the Ke in [2] was found to be 6 nM; in assay [3], 1.3 nM; in assay [4] it was 100 nM.

`Oc1ccc2c3c1O[C@H]1[C@@H](Nc4ccccc4)CC[C@@]4(O)[C@@H](C2)N(CC2CC2)CC[C@]314` gave an inhibition constant (Ki) in assay [1] of 2.2 nM. Besides, the values for the Ke in assay [2], in [3] and in [4] were 100 nM, 3.2 nM and 8.8 nM, respectively.

Turning to `O=C1[C@@H]2Oc3c(O)ccc4c3[C@@]23CCN(CC2CC2)[C@H](C4)[C@]3(O)CC12Cc1ccccc1C2`, the Ke in assay [5] came out at 105 nM; in assay [3], 4.2 nM; in assay [4], 0.78 nM. Moreover, the ED50 turned out to be 21.1 µmol/kg in the assay on Mus musculus [6]; 0.7 uM mouse-1 in the assay filed under Mus musculus [7]; 2.8 µmol/kg in the assay on Mus musculus [9]; 6.4 uM mouse-1 in the assay listed under Mus musculus [10]; 8.6 uM mouse-1 in the assay listed under Mus musculus [11]; 12.2 µmol/kg with Mus musculus [12]. The ED50 in the assay filed under Mus musculus [13] worked out at 6.9 uM mouse-1; in the assay on Mus musculus [14], 46.3 µmol/kg. For the same molecule, the Ki came out at 0.047 nM in [8] and 12.5 nM in assay [1].

`O=C1/C(=C\c2ccccc2)C[C@@]2(O)[C@H]3Cc4ccc(O)c5c4[C@@]2(CCN3CC2CC2)[C@H]1O5` came in with a Ki in assay [1] of 66 nM. For the same molecule, the Ke was determined as 53 nM in assay [2] and 24 nM in assay [4].

`O=C1/C(=C/c2ccccc2)C[C@@]2(O)[C@H]3Cc4ccc(O)c5c4[C@@]2(CCN3CC2CC2)[C@H]1O5` [BNTX]: the Ki in assay [1] stood at 5.9 nM. The Ke in [2] worked out at 100 nM; in [3] it was 8.3 nM; in assay [4] it was 2.9 nM.

In the case of `Oc1ccc2c3c1O[C@H]1c4[nH]c5ccccc5c4C[C@@]4(O)[C@@H](C2)N(CC2CC2)CC[C@]314` [NALTRINDOLE], in assay [15], the Ki amounted to 7.2 pM.

Regarding `O=C1[C@@H](Cc2ccccc2)C[C@@]2(O)[C@H]3Cc4ccc(O)c5c4[C@@]2(CCN3CC2CC2)[C@H]1O5`, in [1], the affinity, expressed as Ki, was 25 nM. Further, the Ke in [3] turned out to be 21 nM; in assay [4], 1.5 nM.

`Oc1ccc2c3c1O[C@H]1C4(CC[C@@]5(O)[C@@H](C2)N(CC2CC2)CC[C@]315)Oc1ccccc1O4` had a Ki in [1] of 25 nM. In addition, the Ke in assay [3] worked out at 40 nM.
